Assay results collected from several papers.
Compare with care: the assays were run in different laboratories.
Target: Calcium/calmodulin-dependent protein kinase type 1D (CAMK1D, Homo sapiens, UniProt Q8IU85)

CN(CCCC(F)(F)F)c1nccc(-c2cnn3ncccc23)n1
remaining binding (binding; 1 µM): 86%

CN1CCC2(CC1)NC(=O)c1c(c3ccc(Cl)c(Cl)c3n1C)C2C#N (racemic)
ΔTm (thermal stability; DSF; 10 µM): -0.4 °C

COc1cc2ncnc(Nc3ccc(Oc4ccccc4)cc3C)c2cc1OC
inhibition (enzyme activity; inhibitor; 1 µM): 1%

Nc1nc(Nc2ccc(S(N)(=O)=O)cc2)nn1C(=O)c1c(F)cccc1F
remaining signal (cell-free assay; 0.5 µM): 97.7%

c1ccc(CNc2nc(N3CCOc4ccccc43)nc3c2CCCC3)cc1
inhibition (target engagement in cells; inhibitor; chemoproteomics; 20 mM): -2.2%

CNCc1ccccc1-c1csc([C@@H](C)Nc2nc(C)nc3cc(OC)c(OC)cc23)c1
remaining binding (cell-free assay; competition with immobilised ligand; 1 µM): 100%

CCCCNc1ncc2c(-c3ccc(F)cc3)nn(C[C@H]3CC[C@H](N)CC3)c2n1
inhibition (target engagement in cells; inhibitor; chemoproteomics; 20 mM): 5.9%

CC(C)(O)[C@H]1CC[C@H](Nc2ccc3ncc(-c4cccc(C(F)(F)F)c4)n3n2)CC1
remaining activity (enzyme activity; inhibitor; 1 µM): 83.7%

Cn1c2c(c3ccc(Cl)c(Cl)c31)C(C#N)C1(CCOCC1)NC2=O (stereo not shown)
ΔTm (thermal stability; DSF; 10 µM): -0.5 °C

O=c1cc(-c2cccc3c2Sc2ccccc2S3)oc(N2CCOCC2)c1
remaining activity (enzyme activity; inhibitor; 0.5 µM): 106%

CC1(C)NC(=O)c2[nH]c3c(Cl)c(Cl)ccc3c2C1C#N (stereo not shown)
ΔTm (thermal stability; DSF; 10 µM): -0.6 °C

CNC(=O)c1cc(Oc2ccc(NC(=O)Nc3ccc(Cl)c(C(F)(F)F)c3)cc2)ccn1
inhibition (enzyme activity; inhibitor; 0.3 µM): 11%

CC(C)(C)c1nc2c(s1)c1nc(N)ncc1c1ccc(NS(=O)(=O)c3c(F)cccc3F)c(F)c12
remaining activity (enzyme activity; inhibitor; radiometric; 1 µM): 97%

CCS(=O)(=O)c1cc2cc(C[C@@](O)(CC(C)(C)c3ccc(F)cc3C(N)=O)C(F)(F)F)[nH]c2cn1
remaining binding (cell-free assay; competition with immobilised ligand; 1 µM): 89%

CCN(CC)c1ccc(C2=NNC(=O)CC2C)cc1[N+](=O)[O-] (stereo not shown)
remaining activity (enzyme activity; inhibitor; 10 µM): 105%

O=C1CCc2cc(Nc3cc(OC4CCOCC4)c([N+](=O)[O-])cc3Cl)ccc2N1
remaining binding (cell-free assay; competition with immobilised ligand; 1 µM): 100%

CCCOc1ccc(OC)c(F)c1C(=O)c1ccc(C(=O)N[C@@H]2CNC[C@H]2NC(=O)c2ccc3[nH]ncc3c2)cc1
remaining activity (enzyme activity; inhibitor; 10 µM): 63%

O=C(Nc1cnn(-c2csc(C(=O)NC3COC3)c2)c1)Nc1c(F)cccc1Cl
remaining activity (enzyme activity; inhibitor; 5 µM): 99.6%

Cc1cc(-n2nc(Cc3cc(F)cc(C(F)(F)F)c3)nc2C)ccc1C(N)=O
remaining binding (cell-free assay; competition with immobilised ligand; 1 µM): 96%

C[S+]([O-])c1ccc(-c2nc(-c3ccncc3)c(-c3ccc(F)cc3)[nH]2)cc1 (stereo not shown)
remaining signal (cell-free assay; 0.5 µM): 105%

Cc1cc(NC(=O)c2cccc3cc(-c4cccc5[nH]nc(N)c45)ccc23)ccc1F
activity vs control (enzyme activity; inhibitor; 0.1 µM): 102%

CC(=O)N1CCC(c2ccc(C(=O)NC3=NCCN3)cc2C(F)(F)F)CC1
remaining binding (cell-free assay; competition with immobilised ligand; 1 µM): 100%

Cc1ccc(Nc2nccc(N(C)c3ccc4c(C)n(C)nc4c3)n2)cc1S(N)(=O)=O
inhibition (enzyme activity; inhibitor; 10 µM): 32%

O=C(NCc1ncc(C(F)(F)F)cc1Cl)c1ccc2c(c1)C1(CCS(=O)(=O)CC1)[C@@H](C1CC1)N2S(=O)(=O)c1ccc(F)cc1
remaining binding (cell-free assay; competition with immobilised ligand; 1 µM): 99%

O=C1Nc2ccc(Cl)cc2C1=Cc1cc(Cl)c(O)c(Cl)c1
remaining signal (cell-free assay; 0.5 µM): 104%

CCN1CCC2(CC1)NC(=O)c1c(c3ccc(Cl)c(Cl)c3n1C)C2C#N (racemic)
ΔTm (thermal stability; DSF; 10 µM): -0.1 °C

CO[C@@H](C)c1c(Nc2ccc([C@@H](N(C)C(=O)C3CCS(=O)(=O)CC3)C(F)(F)F)cc2)cnc2cc(Cl)nn12
remaining binding (cell-free assay; competition with immobilised ligand; 1 µM): 100%

N#CC1c2c([nH]c3c(Cl)c(Cl)ccc23)C(=O)NC12CCCCC2 (racemic)
ΔTm (thermal stability; DSF; 10 µM): 0.7 °C

Cc1ccc(C(=O)Nc2ccc(CN3CCN(C)CC3)c(C(F)(F)F)c2)cc1C#Cc1cnc2cccnn12
remaining activity (enzyme activity; inhibitor; 23.5 nM): 86%

COc1cc(-c2cn(C3CCc4ccccc4N(CC(F)(F)F)C3=O)nn2)ccc1-n1ccc(C)n1 (stereo not shown)
remaining binding (cell-free assay; competition with immobilised ligand; 1 µM): 100%

Cn1c2c(Cl)c(Cl)ccc2c2cn[nH]c(=O)c21
ΔTm (thermal stability; DSF; 10 µM): -0.1 °C
